The source made the active and inactive calls. No cut-off for these calls is given here.
Experiments:
[1] = tested on: Human immunodeficiency virus 2; test: Antiviral activity against HIV2 ROD infected in human CEM cells assessed as inhibition of virus-induced giant cell formation after 4 to 5 days; type: functional, organism-based; conditions: ISOLATE ROD, CCRF-CEM
Summary of the method: (§1)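 CEM cells at about 3 × 10^5 cells/mL were infected with 100 CCID50 of HIV per mL, with compound dilutions present. They were incubated 4–5 days at 37 °C in humidified CO2, and syncytia were scored microscopically. EC50 is the concentration that inhibits giant cell formation by 50%.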

[2] = tested on: Human immunodeficiency virus 1; test: Antiviral activity against HIV1 3B infected in human CEM cells assessed as inhibition of virus-induced giant cell formation after 4 to 5 days; type: functional, organism-based; conditions: CCRF-CEM; summary of the method: as §1
Feline coronavirus = test: Antiviral activity against Feline coronavirus; type: functional, organism-based
Sindbis virus = test: Antiviral activity against Sindbis virus; type: functional, organism-based
Summary of the method: (§2)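 Confluent HEL, Vero, HeLa or MDCK cell cultures were inoculated with 100 CCID50 of virus alongside varying compound concentrations. Cytopathicity was scored when it reached completion in untreated virus controls. EC50 is the concentration that reduces virus-induced cytopathogenicity by 50%.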

Punta Toro virus = test: Antiviral activity against Punta Toro virus; type: functional, organism-based; summary of the method: as §2
Influenza B virus = test: Antiviral activity against Influenza B virus; type: functional, organism-based
Summary of the method: (§3)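 The assay was a cell-based cytopathicity inhibition test on confluent monolayers with serial compound dilutions. EC50 was the concentration that reduced virus-induced cytopathicity by 50%.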

[3] = tested on: Mammalian orthoreovirus 1; test: Antiviral activity against Reovirus-1; type: functional, organism-based; summary of the method: as §2
Influenza A virus [4] = test: Antiviral activity against Influenza virus A virus H3N2; type: functional, organism-based; summary of the method: as §3
Human respirovirus 3 = test: Antiviral activity against Parainfluenza virus 3; type: functional, organism-based; summary of the method: as §2
Influenza A virus [5] = test: Antiviral activity against Influenza virus A virus H1N1; type: functional, organism-based; summary of the method: as §3
Coxsackievirus B4 = test: Antiviral activity against Coxsackie B4 virus; type: functional, organism-based; summary of the method: as §2
[6] = tested on: Vesicular stomatitis virus; test: Antiviral activity against Vesicular stomatitis virus; type: functional, organism-based
[7] = tested on: Respiratory syncytial virus; test: Antiviral activity against Respiratory syncytial virus Long; type: functional, organism-based; summary of the method: as §2
Vaccinia virus = test: Antiviral activity against Vaccinia virus Lederle; type: functional, organism-based; conditions: Orthopoxvirus vaccinia
Human alphaherpesvirus 3 [8] = test: Antiviral activity against Varicella-zoster virus YS; type: functional, organism-based
Summary of the method: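 VZV was assayed by plaque formation. Confluent cell cultures received 10 or 100 PFU with varying compound concentrations, and plaques were recorded once complete in untreated infected controls. EC50 is the concentration that reduces plaque formation by 50%.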

Human alphaherpesvirus 3 [9] = test: Antiviral activity against Varicella-zoster virus OKA; type: functional; conditions: strain Oka vaccine
Summary of the method: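 Confluent cell monolayers were infected with 10 or 100 PFU of VZV in the presence of serial compound dilutions. Plaque formation was recorded once untreated infected controls reached completion. EC50 was the concentration that reduced plaque formation by 50%.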

Human alphaherpesvirus 2 [10] = test: Antiviral activity against Herpes simplex virus type 2 Lyons; type: functional, organism-based; summary of the method: as §2
Human alphaherpesvirus 2 [11] = test: Antiviral activity against Herpes simplex virus type 2 G; type: functional, organism-based; conditions: strain G; summary of the method: as §2
Human alphaherpesvirus 1 [12] = test: Antiviral activity against thymidine kinase deficient acyclovir-resistant Herpes simplex virus type 1 KOS; type: functional, organism-based
Human alphaherpesvirus 1 [13] = test: Antiviral activity against Herpes simplex virus type 1 KOS; type: functional, organism-based; summary of the method: as §2
HEL = test: Cytotoxicity against HEL; type: cell-based; conditions: human
Human betaherpesvirus 5 [14] = test: Antiviral actiivty against Human herpesvirus 5 Davis infected in HEL assessed as reduction of virus-induced plaque formation; type: functional, organism-based; conditions: Human betaherpesvirus 5, Davis
Summary of the method: (§4)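 HCMV strains AD-169 and Davis were tested on confluent human embryonic lung fibroblast monolayers infected with 100 PFU in the presence of serial compound concentrations. Plaques were counted once formation was complete in untreated infected controls. EC50 is the concentration that cuts plaque formation by 50%.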

Human betaherpesvirus 5 [15] = test: Antiviral actiivty against Human herpesvirus 5 AD169 infected in HEL assessed as reduction of virus-induced plaque formation; type: functional, organism-based; conditions: Human betaherpesvirus 5, AD169; summary of the method: as §4
[16] = Cytotoxicity against HEL assessed as minimum cytotoxic concentration required to cause microscopically detectable alteration in cell morphology; type: cell-based; conditions: human, HEL cells

O=c1ccn(CCCCCCCCOc2ccc(Br)cc2)c(=O)[nH]1
Activity [1]: inactive
Activity [2]: inactive
Activity (Feline coronavirus): inactive
Activity (Sindbis virus): inactive
Activity (Punta Toro virus): inactive
Activity (Influenza B virus): inactive
Activity [3]: inactive
Activity (Influenza A virus [4]): inactive
Activity (Human respirovirus 3): inactive
Activity (Influenza A virus [5]): inactive
Activity (Coxsackievirus B4): inactive
Activity [6]: inactive
Activity [7]: inactive
Activity (Vaccinia virus): inactive
Activity (Human alphaherpesvirus 3 [8]): inactive
Activity (Human alphaherpesvirus 3 [9]): inactive
Activity (Human alphaherpesvirus 2 [10]): inactive
Activity (Human alphaherpesvirus 2 [11]): inactive
Activity (Human alphaherpesvirus 1 [12]): inactive
Activity (Human alphaherpesvirus 1 [13]): inactive
CC50 (HEL): > 100 µM
EC50 (Human betaherpesvirus 5 [14]): 8.9 µM
EC50 (Human betaherpesvirus 5 [15]): 12 µM
MCC [16]: ≥ 100 µM

Cc1ccc(OCCCCCn2ccc(=O)[nH]c2=O)cc1
Activity [1]: inactive
Activity [2]: inactive
Activity (Feline coronavirus): inactive
Activity (Sindbis virus): inactive
Activity (Punta Toro virus): inactive
Activity (Influenza B virus): inactive
Activity [3]: inactive
Activity (Influenza A virus [4]): inactive
Activity (Human respirovirus 3): inactive
Activity (Influenza A virus [5]): inactive
Activity (Coxsackievirus B4): inactive
Activity [6]: inactive
Activity [7]: inactive
Activity (Vaccinia virus): inactive
Activity (Human alphaherpesvirus 3 [8]): inactive
Activity (Human alphaherpesvirus 3 [9]): inactive
Activity (Human alphaherpesvirus 2 [10]): inactive
Activity (Human alphaherpesvirus 2 [11]): inactive
Activity (Human alphaherpesvirus 1 [12]): inactive
Activity (Human alphaherpesvirus 1 [13]): inactive
CC50 (HEL): > 100 µM
EC50 (Human betaherpesvirus 5 [14]): > 20 µM
EC50 (Human betaherpesvirus 5 [15]): > 20 µM
MCC [16]: 100 µM

Nc1ccc(OCCCCCn2ccc(=O)[nH]c2=O)cc1
Activity [1]: inactive
Activity [2]: inactive
Activity (Feline coronavirus): inactive
Activity (Sindbis virus): inactive
Activity (Punta Toro virus): inactive
Activity (Influenza B virus): inactive
Activity [3]: inactive
Activity (Influenza A virus [4]): inactive
Activity (Human respirovirus 3): inactive
Activity (Influenza A virus [5]): inactive
Activity (Coxsackievirus B4): inactive
Activity [6]: inactive
Activity [7]: inactive
Activity (Vaccinia virus): inactive
Activity (Human alphaherpesvirus 3 [8]): inactive
Activity (Human alphaherpesvirus 3 [9]): inactive
Activity (Human alphaherpesvirus 2 [10]): inactive
Activity (Human alphaherpesvirus 2 [11]): inactive
Activity (Human alphaherpesvirus 1 [12]): inactive
Activity (Human alphaherpesvirus 1 [13]): inactive
CC50 (HEL): > 100 µM
EC50 (Human betaherpesvirus 5 [14]): 55 µM
EC50 (Human betaherpesvirus 5 [15]): 55 µM
MCC [16]: > 100 µM

Cc1cn(CCCCCOc2ccc(Br)cc2)c(=O)[nH]c1=O
Activity [1]: inactive
Activity [2]: inactive
Activity (Feline coronavirus): inactive
Activity (Sindbis virus): inactive
Activity (Punta Toro virus): inactive
Activity (Influenza B virus): inactive
Activity [3]: inactive
Activity (Influenza A virus [4]): inactive
Activity (Human respirovirus 3): inactive
Activity (Influenza A virus [5]): inactive
Activity (Coxsackievirus B4): inactive
Activity [6]: inactive
Activity [7]: inactive
Activity (Vaccinia virus): inactive
Activity (Human alphaherpesvirus 3 [8]): inactive
Activity (Human alphaherpesvirus 3 [9]): inactive
Activity (Human alphaherpesvirus 2 [10]): inactive
Activity (Human alphaherpesvirus 2 [11]): inactive
Activity (Human alphaherpesvirus 1 [12]): inactive
Activity (Human alphaherpesvirus 1 [13]): inactive
CC50 (HEL): > 100 µM
EC50 (Human betaherpesvirus 5 [14]): 9 µM
EC50 (Human betaherpesvirus 5 [15]): 8.9 µM
MCC [16]: 100 µM

N#Cc1ccc(OCCCCCn2ccc(=O)[nH]c2=O)cc1
Activity [1]: inactive
Activity [2]: inactive
Activity (Feline coronavirus): inactive
Activity (Sindbis virus): inactive
Activity (Punta Toro virus): inactive
Activity (Influenza B virus): inactive
Activity [3]: inactive
Activity (Influenza A virus [4]): inactive
Activity (Human respirovirus 3): inactive
Activity (Influenza A virus [5]): inactive
Activity (Coxsackievirus B4): inactive
Activity [6]: inactive
Activity [7]: inactive
Activity (Vaccinia virus): inactive
Activity (Human alphaherpesvirus 3 [8]): inactive
Activity (Human alphaherpesvirus 3 [9]): inactive
Activity (Human alphaherpesvirus 2 [10]): inactive
Activity (Human alphaherpesvirus 2 [11]): inactive
Activity (Human alphaherpesvirus 1 [12]): inactive
Activity (Human alphaherpesvirus 1 [13]): inactive
CC50 (HEL): 100 µM
EC50 (Human betaherpesvirus 5 [14]): 5.5 µM
EC50 (Human betaherpesvirus 5 [15]): 8.9 µM
MCC [16]: 100 µM
